Data taken from ChEMBL document CHEMBL1671768, “In vitro activity of pyronaridine against multidrug-resistant Plasmodium falciparum and Plasmodium vivax” (Antimicrob Agents Chemother, 2010).

Assays:
Format in all cases: functional, organism-based
Plasmodium vivax [1] = test: Antimalarial activity against Plasmodium vivax infected in human erythrocytes assessed as growth inhibition by microscopic analysis using giemsa staining
How it was run: (§1)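 P. vivax field isolates from Papuan patients, leukocyte-depleted on CF11, were placed in McCoy's 5A + 20% AB+ serum at 2% hematocrit. Plates held 11 two-fold drug dilutions, incubated in a candle jar at 37.5°C until >40% of control rings were mature schizonts. Giemsa thick films were read for schizonts (≥5 chromatin dots/200 parasites) relative to control. IC50 used an inhibitory sigmoid Emax model, accepting fits with Emax/E0 within 15%.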

Plasmodium falciparum [2] = test: Antimalarial activity against Plasmodium falciparum infected in human erythrocytes assessed as growth inhibition by microscopic analysis using giemsa staining
Plasmodium falciparum [3] = test: Antimalarial activity against Plasmodium falciparum trophozoites infected in human erythrocytes assessed as growth inhibition by microscopic analysis using giemsa staining
How it was run: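 Fresh field isolates from uncomplicated malaria patients in Papua, with leukocytes removed on CF11. Cells were kept at 2% hematocrit in RPMI 1640 + 10% AB+ human serum on predosed plates with 11 two-fold drug dilutions, in a candle jar at 37.5°C for 21–46 h. Harvest was when >40% of control rings reached schizont.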

Plasmodium falciparum [4] = test: Antimalarial activity against Plasmodium falciparum at the ring stage infected in human erythrocytes assessed as growth inhibition by microscopic analysis using giemsa staining
Plasmodium vivax [5] = test: Antimalarial activity against Plasmodium vivax with >50% parasites at ring stage infected in human erythrocytes assessed as growth inhibition after 30 to 50 hrs by microscopic analysis using giemsa staining
How it was run: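 Post hoc subset of P. vivax isolates with >50% ring stage at enrollment and assay duration of 30–50 h. Culture was in McCoy's 5A + 20% AB+ serum, 2% hematocrit, 11 two-fold drug dilutions, candle jar, 37.5°C.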

Plasmodium vivax [6] = test: Antimalarial activity against Plasmodium vivax trophozoites infected in human erythrocytes assessed as growth inhibition by microscopic analysis using giemsa staining; how it was run: as §1
Plasmodium vivax [7] = test: Antimalarial activity against Plasmodium vivax at the ring stage infected in human erythrocytes assessed as growth inhibition by microscopic analysis using giemsa staining; how it was run: as §1

SMILES	IC50 (Plasmodium vivax [1]) [nM]	IC50 (Plasmodium falciparum [2]) [nM]	IC50 (Plasmodium falciparum [3]) [nM]	IC50 (Plasmodium falciparum [4]) [nM]	IC50 (Plasmodium vivax [5]) [nM]	IC50 (Plasmodium vivax [6]) [nM]	IC50 (Plasmodium vivax [7]) [nM]
CCN(CC)Cc1cc(Nc2ccnc3cc(Cl)ccc23)ccc1O	14	5.7	12.6	8.1	12	25.2	–
C[C@H]1[C@H](OC(=O)CCC(=O)O)O[C@@H]2O[C@@]3(C)CC[C@H]4[C@H](C)CC[C@@H]1[C@@]24OO3 [ARTESUNATE]	1.03	0.68	–	–	1.27	–	–
CCN(CC)CCCC(C)Nc1ccnc2cc(Cl)ccc12 (stereo not given) [CHLOROQUINE]	142	–	–	–	–	2430	49.2
OC(c1cc(C(F)(F)F)nc2c(C(F)(F)F)cccc12)C1CCCCN1 (stereo not given) [MEFLOQUINE]	12.1	–	8.5	–	8	–	7.9
Clc1ccc2c(N3CCN(CCCN4CCN(c5ccnc6cc(Cl)ccc56)CC4)CC3)ccnc2c1 [PIPERAQUINE]	24.8	17.1	77.2	11.8	19.6	21.7	14
COc1ccc2nc3cc(Cl)ccc3c(Nc3cc(CN4CCCC4)c(O)c(CN4CCCC4)c3)c2n1 [PYRONARIDINE]	2.58	1.92	8	1.6	2.4	4.7	2.5
